Key:
Format in all cases: functional
Mus musculus [1] = assay: Compound was evaluated for the antinociceptive response after intravenous administration using hot-plat test (55+/-1 degree Celsius) in mice (for jump latency time) at the dose of 0.75*10e-6 mol/mice and 0.46*10e-6 mol/mice respectively
Summary of the method: (§1)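 Mice on a hot plate held at 55 ± 0.5 °C inside a glass cylinder, tested 15 min after iv dosing. Read-out was latency to jump, with a 240 s cutoff. % analgesia = (test − control latency)/(cutoff − control latency) × 100. Groups compared by ANOVA followed by Dunnett's t test.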

Mus musculus [2] = assay: Compound was evaluated for the percentage of analgesic effect in mice at the time of 15 min after intravenous administration of dose 0.75*10e-6 mol/mice and 0.46*10e-6 mol/mice respectively; summary of the method: as §1
Mus musculus [3] = assay: Compound (20 mg/kg) was evaluated for the antinociceptive response after intravenous administration using hot-plat test (55+/-1 degree Celsius) in mice(for jump latency time) at the dose of 0.57*10e-6 mol/mouse; summary of the method: as §1
Mus musculus [4] = assay: Compound (20 mg/kg) was evaluated for the percentage of analgesic effect in mice at the time of 15 min after intravenous administration of dose 0.57*10e-6 mol/mouse; summary of the method: as §1
Mus musculus [5] = assay: Compound was evaluated for the antinociceptive response after intravenous administration using hot-plat test (55+/-1 degree Celsius) in mice (for jump latency time) at the dose of 10 mg/kg; summary of the method: as §1
Mus musculus [6] = assay: Compound was evaluated for the antinociceptive response after intravenous administration using hot-plat test (55+/-1 degree Celsius) in mice (for jump latency time) at the dose of 5 mg/kg; summary of the method: as §1
Mus musculus [7] = assay: Compound was evaluated for the antinociceptive response after intravenous administration using hot-plat test (55+/-1 degree Celsius) in mice (for jump latency time) at the dose of 0 mg/kg; summary of the method: as §1
Mus musculus [8] = assay: Compound was evaluated for the percentage of analgesic effect in mice at the time of 15 min after intravenous administration of dose 10 mg/kg; summary of the method: as §1
Mus musculus [9] = assay: Compound was evaluated for the antinociceptive response after intravenous administration using hot-plat test (55+/-1 degree Celsius) in mice (for jump latency time) at the dose of 1 mg/kg; summary of the method: as §1
Mus musculus [10] = assay: Compound was evaluated for the percentage of analgesic effect in mice at the time of 15 min after intravenous administration of dose 5 mg/kg; summary of the method: as §1
Mus musculus [11] = assay: Compound was evaluated for the percentage of analgesic effect in mice at the time of 15 min after intravenous administration of dose 1 mg/kg; summary of the method: as §1

| SMILES | Jump latency time (Mus musculus [5]) [s] | Jump latency time (Mus musculus [6]) [s] | Jump latency time (Mus musculus [7]) [s] | Analgesia (Mus musculus [8]) [%] | further results |
| --- | --- | --- | --- | --- | --- |
| CSCCC(N)CSSCC(N)CCSC.O=C(NC(Cc1ccccc1)C(=O)OCc1ccccc1)C(CSSCC(Cc1ccccc1)C(=O)NC(Cc1ccccc1)C(=O)OCc1ccccc1)Cc1ccccc1 (stereo not given) |  |  |  |  | Jump latency time (Mus musculus [1]): 126 s; Analgesia (Mus musculus [2]): 32.2% |
| CSCCC(N)CSSCC(Cc1ccccc1)C(=O)NC(Cc1ccccc1)C(=O)OCc1ccccc1 (stereo not given) |  |  |  |  | Jump latency time (Mus musculus [3]): 236 s; Analgesia (Mus musculus [4]): 92.1% |
| N[C@H](CSC(=O)CCC(=O)SCC(Cc1ccccc1)C(=O)NCC(=O)OCc1ccccc1)Cc1ccccc1 (stereo not given in full) | 71.7 | 46.5 | 48.7 | 12 |  |
| CC(=O)SCC(Cc1ccccc1)C(=O)NCC(=O)SC[C@@H](N)Cc1ccccc1 (stereo not given in full) | 143 | 80.4 | 56.7 | 63 | Jump latency time (Mus musculus [9]): 74.1 s; Analgesia (Mus musculus [10]): 13%; Analgesia (Mus musculus [11]): 9% |
